For orientation: IC50 means the concentration that inhibits the measured activity by half. In general, inhibition refers to how much of the control response was suppressed. As a reminder, the EC50 is the concentration giving half of the maximal effect.

Active and inactive are the calls of the source. No cut-off for these calls is given here. Bounds are passed on as bounds.

Data set [1] deals with Epidermal growth factor receptor (Homo sapiens, UniProt P00533). Nature of the data set: Inhibition of wild type EGFR (unknown origin) using TK-substrate preincubated with enzyme for 30 mins followed by substrate and ATP addition for 25 mins by HTRF assay. On the technique in general: TR-FRET usually uses a lanthanide donor and a delayed reading to cut background.
Chain of Epidermal growth factor receptor (Homo sapiens, UniProt P00533) (P00533 whole entry, the tested form may be a part): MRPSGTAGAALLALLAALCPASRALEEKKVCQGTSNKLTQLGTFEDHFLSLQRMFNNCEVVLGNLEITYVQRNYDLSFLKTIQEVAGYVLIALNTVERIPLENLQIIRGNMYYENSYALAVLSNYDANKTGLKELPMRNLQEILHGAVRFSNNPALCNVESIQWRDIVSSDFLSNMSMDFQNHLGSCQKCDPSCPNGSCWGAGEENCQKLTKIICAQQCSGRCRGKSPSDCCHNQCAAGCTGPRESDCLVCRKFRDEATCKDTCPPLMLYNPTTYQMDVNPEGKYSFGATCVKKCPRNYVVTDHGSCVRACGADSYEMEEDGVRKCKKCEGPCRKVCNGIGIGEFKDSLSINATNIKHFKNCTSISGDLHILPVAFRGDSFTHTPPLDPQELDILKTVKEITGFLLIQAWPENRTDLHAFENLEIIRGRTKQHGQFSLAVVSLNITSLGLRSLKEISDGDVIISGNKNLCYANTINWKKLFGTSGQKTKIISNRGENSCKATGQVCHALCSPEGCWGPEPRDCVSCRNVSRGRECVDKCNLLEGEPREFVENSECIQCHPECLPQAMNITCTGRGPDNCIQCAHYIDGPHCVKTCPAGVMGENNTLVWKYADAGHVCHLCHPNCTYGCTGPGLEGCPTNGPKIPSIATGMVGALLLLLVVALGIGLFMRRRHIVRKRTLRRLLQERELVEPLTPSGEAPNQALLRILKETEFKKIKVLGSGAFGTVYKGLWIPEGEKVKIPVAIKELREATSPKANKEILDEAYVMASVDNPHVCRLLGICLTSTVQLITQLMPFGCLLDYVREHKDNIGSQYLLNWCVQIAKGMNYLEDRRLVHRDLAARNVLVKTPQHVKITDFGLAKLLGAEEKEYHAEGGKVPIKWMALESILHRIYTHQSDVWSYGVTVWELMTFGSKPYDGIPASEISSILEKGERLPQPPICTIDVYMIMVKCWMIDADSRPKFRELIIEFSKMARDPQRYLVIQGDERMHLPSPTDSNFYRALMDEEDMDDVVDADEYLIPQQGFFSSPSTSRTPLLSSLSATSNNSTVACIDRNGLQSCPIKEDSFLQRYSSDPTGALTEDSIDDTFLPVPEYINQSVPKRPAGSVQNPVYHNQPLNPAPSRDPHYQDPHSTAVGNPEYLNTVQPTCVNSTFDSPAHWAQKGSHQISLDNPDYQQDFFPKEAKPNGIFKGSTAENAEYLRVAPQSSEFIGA
The target of data set [2] is Platelet-derived growth factor receptor alpha (Homo sapiens) (UniProt P16234). Nature of the data set: Inhibition of GST-tagged human recombinant PDGFR-alpha (550 to 1089 residues) expressed in baculovirus expression system at 200 nM by Z'-lyte assay.
For a further data set, the system named is Insect cell. Briefly: Inhibition of GST-tagged human recombinant VEGFR3 (800 to 1297 residues) Q890H/V1128L/H1146R mutant expressed in insect cells at 200 nM by Z'-lyte assay.
A short description of data set [3]: Intrinsic clearance in mouse liver microsomes at 1 uM in presence of NADP measured per mg protein by LC-MS/MS analysis. Type of data set: ADME, Microsome. Particulars: read-out: CLH. (In general: Microsomes from liver hold many membrane-bound enzymes, among them those of drug oxidation.)
The subject of data set [4] is BaF3. Nature of the data set: Cytotoxicity against mouse BaF3 cells expressing EGFR L858R/T790M/C797S mutant assessed as reduction in cell viability incubated for 96 hrs by CellTiter-Glo assay. It counts as functional, cell-based. The note with it: BaF3, 96 h. A general note: ATP-based viability assays read luminescence as a measure of living cells.
The target of data set [5] is Fibroblast growth factor receptor 2 (Homo sapiens) (UniProt P21802). Nature of the data set: Inhibition of His-tagged human recombinant FGFR2 (403 to 822 residues) expressed in baculovirus expression system at 200 nM by Z'-lyte assay.
Data set [6] addresses Tyrosine-protein kinase Fyn (Homo sapiens) (UniProt P06241). Briefly: Inhibition of His-tagged human recombinant FYN expressed in insect cells at 200 nM by Z'-lyte assay. The note with it: Insect cell.
Data set [7] concerns the target Epidermal growth factor receptor (Homo sapiens, UniProt P00533, C797S/L858R/T790M). Nature of the data set: Inhibition of EGFR L858R/T790M/C797S mutant (unknown origin) using TK-substrate preincubated with enzyme for 30 mins followed by substrate and ATP addition for 10 mins by HTRF assay.
Data set [8] has as its target Tyrosine-protein kinase Fes/Fps (Homo sapiens) (UniProt P07332). Briefly: Inhibition of His-tagged human recombinant FES expressed in baculovirus expression system at 200 nM by Z'-lyte assay.
The target of data set [9] is Tyrosine-protein kinase BTK (Homo sapiens) (UniProt Q06187). Nature of the data set: Inhibition of His-tagged human recombinant BTK expressed in insect cells at 200 nM by Z'-lyte assay. Particulars: Insect cell.
The subject of data set [10] is Epidermal growth factor receptor (Homo sapiens), P00533 [L858R,T790M]. Nature of the data set: Inhibition of EGFR L858R/T790M mutant (unknown origin) using TK-substrate preincubated with enzyme for 30 mins followed by substrate and ATP addition for 20 mins by HTRF assay. Particulars: time 50.0 min.
For data set [11], the target named is Tyrosine-protein kinase TXK (Homo sapiens) (UniProt P42681). Nature of the data set: Inhibition of GST-tagged human recombinant TXK (260 to 527 residues) expressed in baculovirus expression system at 200 nM by Z'-lyte assay.
Data set [12] has as its target Platelet-derived growth factor receptor beta (Homo sapiens) (UniProt P09619). Briefly: Inhibition of His-tagged human recombinant PDGFR-beta (558 to 1106 residues) expressed in baculovirus expression system at 200 nM by Z'-lyte assay.
The target in data set [13] is Epidermal growth factor receptor (Homo sapiens, UniProt P00533, C797S/L858R). Briefly: Inhibition of EGFR L858R/C797S mutant (unknown origin) using TK-substrate preincubated with enzyme for 30 mins followed by substrate and ATP addition for 20 mins by HTRF assay.
Chain of Epidermal growth factor receptor (Homo sapiens, UniProt P00533, C797S/L858R) (P00533 25-1210 C797S/L858R limits assumed): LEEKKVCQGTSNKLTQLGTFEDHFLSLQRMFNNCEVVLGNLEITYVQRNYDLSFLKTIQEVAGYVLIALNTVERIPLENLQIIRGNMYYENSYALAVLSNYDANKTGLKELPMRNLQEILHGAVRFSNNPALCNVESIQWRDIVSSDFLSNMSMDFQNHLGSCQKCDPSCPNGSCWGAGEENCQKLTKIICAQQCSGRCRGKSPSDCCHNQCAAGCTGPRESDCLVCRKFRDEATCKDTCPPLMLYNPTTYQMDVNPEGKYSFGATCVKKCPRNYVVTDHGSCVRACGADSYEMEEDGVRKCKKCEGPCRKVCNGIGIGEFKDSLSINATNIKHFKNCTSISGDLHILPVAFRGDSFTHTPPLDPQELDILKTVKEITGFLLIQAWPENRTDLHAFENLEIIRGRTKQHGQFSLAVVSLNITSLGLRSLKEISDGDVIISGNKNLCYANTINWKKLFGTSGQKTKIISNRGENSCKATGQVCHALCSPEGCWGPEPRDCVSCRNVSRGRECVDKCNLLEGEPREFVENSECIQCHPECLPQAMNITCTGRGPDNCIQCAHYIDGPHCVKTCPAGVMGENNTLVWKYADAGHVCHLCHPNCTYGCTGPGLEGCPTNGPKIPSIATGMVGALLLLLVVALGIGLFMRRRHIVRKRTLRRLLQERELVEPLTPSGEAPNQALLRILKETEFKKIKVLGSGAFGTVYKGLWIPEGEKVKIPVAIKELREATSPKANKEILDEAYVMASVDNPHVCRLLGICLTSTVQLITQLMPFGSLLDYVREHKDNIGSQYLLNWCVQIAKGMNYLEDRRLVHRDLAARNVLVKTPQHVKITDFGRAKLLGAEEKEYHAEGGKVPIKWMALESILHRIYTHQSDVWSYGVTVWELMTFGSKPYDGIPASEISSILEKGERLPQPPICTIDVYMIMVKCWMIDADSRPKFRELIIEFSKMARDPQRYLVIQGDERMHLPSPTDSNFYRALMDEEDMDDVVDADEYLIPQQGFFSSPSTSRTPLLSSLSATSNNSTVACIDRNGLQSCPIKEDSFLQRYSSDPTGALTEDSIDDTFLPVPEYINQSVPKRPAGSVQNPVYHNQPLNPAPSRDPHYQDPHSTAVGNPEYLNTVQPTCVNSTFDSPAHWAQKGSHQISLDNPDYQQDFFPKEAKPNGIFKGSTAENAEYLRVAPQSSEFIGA
In data set [14] the target is Vascular endothelial growth factor receptor 2 (Homo sapiens) (UniProt P35968). Briefly: Inhibition of His-tagged human recombinant VEGFR2 (789 to 1356 residues) expressed in insect cells at 200 nM by Z'-lyte assay. The note with it: Insect cell.
The test system of another data set is A-431. Briefly: Cytotoxicity against human A-431 cells expressing wild type EGFR assessed as reduction in cell viability incubated for 96 hrs by CellTiter-Glo assay. It counts as functional, cell-based. The note with it: A-431, 96 h.
Data set [15] concerns BaF3. Briefly: Cytotoxicity against mouse BaF3 cells expressing EGFR L858R/C797S mutant assessed as reduction in cell viability incubated for 96 hrs by CellTiter-Glo assay. It counts as functional, cell-based. Particulars: BaF3, 96 h.
Data set [16] relates to BaF3. Nature of the data set: Cytotoxicity against mouse BaF3 cells expressing EGFR L858R mutant assessed as reduction in cell viability incubated for 96 hrs by CellTiter-Glo assay. Type of data set: functional, cell-based. The note with it: BaF3, 96 h. The gist of the method:
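Cell viability measured by CellTiter-Glo (CTG) luminescence. A431 cells are EGFR wild-type dependent. Ba/F3 cells are made dependent on EGFR-L858R or EGFR-L858R/C797S. Readout is an EC50 for loss of viability.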

Data set [17] addresses Epidermal growth factor receptor (Homo sapiens, UniProt P00533, L858R). Briefly: Inhibition of EGFR L858R mutant (unknown origin) using TK-substrate preincubated with enzyme for 30 mins followed by substrate and ATP addition for 15 mins by HTRF assay.
Data set [18] has as its target Tyrosine-protein kinase Lyn (Homo sapiens) (UniProt P07948). Briefly: Inhibition of human LYN at 200 nM by Z'-lyte assay.
The target in data set [19] is Inactive tyrosine-protein kinase PEAK1 (Homo sapiens) (UniProt Q9H792). Nature of the data set: Inhibition of human PEAK1 at 200 nM by Z'-lyte assay.
Data set [20] deals with ALK tyrosine kinase receptor (Homo sapiens) (UniProt Q9UM73). Nature of the data set: Inhibition of human ALK at 200 nM by Z'-lyte assay.
Data set [21] has as its target Tyrosine-protein kinase ABL1 (Homo sapiens) (UniProt P00519). Briefly: Inhibition of His-tagged human recombinant ABL1 expressed in insect cells at 200 nM by Z'-lyte assay. The note with it: Insect cell.
The target in data set [22] is Tyrosine-protein kinase HCK (Homo sapiens) (UniProt P08631). Nature of the data set: Inhibition of GST-tagged human recombinant HCK expressed in insect cells at 200 nM by Z'-lyte assay. Particulars: Insect cell.
The target in data set [23] is Tyrosine-protein kinase Lck (Homo sapiens) (UniProt P06239). Nature of the data set: Inhibition of human LCK at 200 nM by Z'-lyte assay.
For data set [24], the target named is Tyrosine-protein kinase Blk (Homo sapiens) (UniProt P51451). Briefly: Inhibition of His-tagged human recombinant BLK expressed in insect cells at 200 nM by Z'-lyte assay. The note with it: Insect cell.

Chain of Epidermal growth factor receptor (Homo sapiens, UniProt P00533, C797S/L858R/T790M) (P00533 25-1210 T790M/C797S/L858R limits assumed): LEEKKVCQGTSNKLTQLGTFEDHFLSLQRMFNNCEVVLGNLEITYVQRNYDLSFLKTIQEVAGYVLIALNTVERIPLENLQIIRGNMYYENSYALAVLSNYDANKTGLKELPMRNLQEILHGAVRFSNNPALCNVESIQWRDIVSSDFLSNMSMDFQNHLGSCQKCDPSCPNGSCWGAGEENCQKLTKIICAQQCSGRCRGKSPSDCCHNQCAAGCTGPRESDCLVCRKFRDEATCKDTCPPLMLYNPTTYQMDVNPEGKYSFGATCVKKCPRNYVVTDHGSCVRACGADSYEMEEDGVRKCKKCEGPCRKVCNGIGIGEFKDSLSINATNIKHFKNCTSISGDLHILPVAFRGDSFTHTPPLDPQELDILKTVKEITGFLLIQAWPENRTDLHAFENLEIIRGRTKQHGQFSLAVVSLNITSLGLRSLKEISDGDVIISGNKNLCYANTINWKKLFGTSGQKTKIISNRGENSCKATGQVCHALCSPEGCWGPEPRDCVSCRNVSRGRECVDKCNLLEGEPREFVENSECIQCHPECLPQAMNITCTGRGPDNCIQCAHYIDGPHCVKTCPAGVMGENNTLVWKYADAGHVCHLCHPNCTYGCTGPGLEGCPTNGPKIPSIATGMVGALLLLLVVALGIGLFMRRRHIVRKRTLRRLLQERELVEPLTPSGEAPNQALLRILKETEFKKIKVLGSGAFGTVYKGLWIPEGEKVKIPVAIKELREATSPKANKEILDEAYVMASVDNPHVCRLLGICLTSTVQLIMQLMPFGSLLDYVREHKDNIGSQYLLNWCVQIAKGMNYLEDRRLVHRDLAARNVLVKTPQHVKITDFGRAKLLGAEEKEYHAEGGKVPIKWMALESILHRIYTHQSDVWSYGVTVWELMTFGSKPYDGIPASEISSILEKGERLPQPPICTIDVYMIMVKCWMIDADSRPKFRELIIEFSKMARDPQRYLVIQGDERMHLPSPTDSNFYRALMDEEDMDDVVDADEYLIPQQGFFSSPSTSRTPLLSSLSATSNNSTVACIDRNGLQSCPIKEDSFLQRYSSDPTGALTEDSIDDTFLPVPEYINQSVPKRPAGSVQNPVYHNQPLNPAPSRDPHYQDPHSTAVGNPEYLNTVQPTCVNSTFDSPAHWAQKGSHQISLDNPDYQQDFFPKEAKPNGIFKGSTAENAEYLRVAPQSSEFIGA
Chain of Epidermal growth factor receptor (Homo sapiens, UniProt P00533, L858R) (P00533 25-1210 L858R limits assumed): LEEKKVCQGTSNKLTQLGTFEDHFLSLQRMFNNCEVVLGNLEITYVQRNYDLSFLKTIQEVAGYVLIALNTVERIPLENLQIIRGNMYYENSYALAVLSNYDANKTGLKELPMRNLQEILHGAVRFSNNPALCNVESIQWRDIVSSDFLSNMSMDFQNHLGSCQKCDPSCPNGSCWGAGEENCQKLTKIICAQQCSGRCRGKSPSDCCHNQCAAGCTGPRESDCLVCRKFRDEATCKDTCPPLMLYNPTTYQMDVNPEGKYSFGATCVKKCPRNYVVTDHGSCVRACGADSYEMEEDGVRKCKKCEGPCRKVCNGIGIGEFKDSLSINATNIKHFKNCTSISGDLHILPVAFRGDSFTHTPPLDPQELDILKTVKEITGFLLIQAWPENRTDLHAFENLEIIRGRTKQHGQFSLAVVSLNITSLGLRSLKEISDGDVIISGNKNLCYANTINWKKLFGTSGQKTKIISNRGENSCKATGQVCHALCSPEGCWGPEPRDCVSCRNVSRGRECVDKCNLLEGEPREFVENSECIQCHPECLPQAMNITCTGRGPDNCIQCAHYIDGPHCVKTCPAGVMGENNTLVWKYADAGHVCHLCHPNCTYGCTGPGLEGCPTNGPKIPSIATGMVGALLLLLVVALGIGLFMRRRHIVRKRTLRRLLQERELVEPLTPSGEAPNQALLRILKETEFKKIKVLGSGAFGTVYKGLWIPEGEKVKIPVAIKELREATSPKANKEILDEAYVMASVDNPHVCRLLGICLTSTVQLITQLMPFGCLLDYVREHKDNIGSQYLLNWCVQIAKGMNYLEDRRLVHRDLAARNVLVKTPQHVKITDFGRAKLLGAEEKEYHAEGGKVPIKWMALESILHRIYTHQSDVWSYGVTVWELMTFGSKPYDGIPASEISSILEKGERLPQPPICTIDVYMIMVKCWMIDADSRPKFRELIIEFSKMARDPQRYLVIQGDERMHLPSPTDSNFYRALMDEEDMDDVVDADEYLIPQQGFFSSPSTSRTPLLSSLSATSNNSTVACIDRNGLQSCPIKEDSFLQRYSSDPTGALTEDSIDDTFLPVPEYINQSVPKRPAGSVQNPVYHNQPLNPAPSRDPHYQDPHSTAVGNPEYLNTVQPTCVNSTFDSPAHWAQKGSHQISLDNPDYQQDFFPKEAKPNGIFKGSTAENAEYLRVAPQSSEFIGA

With `COc1cc(N2CCC(N(C)C)CC2)ccc1Nc1ncc(C(=O)Oc2ccccc2)c(-c2c[nH]c3ccccc23)n1`, the IC50 is 0.008 nM in [1], 0.64 nM in data set [7] and 0.02 nM in data set [13]. Also, the inhibition (in [2]; in the data set on Insect cell; in data set [5]; in data set [6]; in [8]; in data set [11]) was greater than 40% each time. Besides, the inhibition in data set [12] and in [14] was greater than 40% each time. Besides, in data set [3], the microsomal CLint at 1 µM is 55 µL/min/mg. Moreover, the half-maximal effective concentration (EC50) with BaF3 [4] was determined as 470 nM; in the data set on A-431, 1840 nM; in the data set on BaF3 [15] it was 7.1 nM. The inhibition result in data set [9] and in [10] was “Active” throughout.
Consider `COc1cc(N2CCC(N)CC2)ccc1Nc1ncc(C(=O)OC(C)C)c(-c2cn(C)c3ccccc23)n1`, for which the results for the IC50 in data set [1], in data set [7] and in data set [13] were 0.35 nM, 12 nM and 0.56 nM, respectively. The EC50 was determined as 4020 nM with A-431 and 354 nM in the data set with BaF3 [15].
Turning to `CCOC(=O)c1cnc(Nc2ccc(N3CCN(C)CC3)cc2OC)nc1-c1cn(C)c2ccccc12`, the values for the IC50 in [1], in data set [13] and in data set [17] were 5.2 nM, 17 nM and 0.68 nM, respectively. The 50% effective concentration (EC50) stood at 1900 nM in the data set with BaF3 [16] and 1880 nM in the data set with BaF3 [15].
With `C=CC(=O)Nc1cc(Nc2nccc(-c3cn(C)c4ccccc34)n2)c(OC)cc1N(C)CCN(C)C` [OSIMERTINIB], the microsomal CLint at 1 µM in data set [3] stood at 81 µL/min/mg. Besides, the EC50 worked out at 6 nM in the data set with BaF3 [16], […] in the data set on A-431 and 2960 nM with BaF3 [15].
With `COc1cc(N2CCC(N3CCN(C)CC3)CC2)ccc1Nc1ncc(Cl)c(Nc2ccccc2P(C)(C)=O)n1` [BRIGATINIB], the EC50 in the data set with A-431 worked out at 936 nM; with BaF3 [15], 295 nM.
Consider `COc1cc(N2CCC(N(C)C)CC2)ccc1Nc1ncc(C(=O)OC(C)C)c(-c2c[nH]c3ccccc23)n1`, for which the figures for the half-maximal inhibitory concentration (IC50) in data set [1], in data set [7] and in data set [13] were 0.16 nM, 15 nM and 0.32 nM, respectively. Also, the inhibition in data set [18], in [19], in data set [20], in data set [21], in data set [22] and in data set [23] was greater than 40% in each case. For the same compound, the inhibition in data set [24] was greater than 40%. The microsomal CLint at 1 µM in data set [3] was 49 µL/min/mg. For the same compound, the results for the half-maximal effective concentration (EC50) in the data set with A-431 and in the data set with BaF3 [15] were 3890 nM and 111 nM, respectively.
Turning to `COC(=O)c1cnc(Nc2ccc(N3CCN(C)CC3)cc2OC)nc1-c1cn(C)c2ccccc12`, the IC50 came out at 23 nM in data set [1], 73 nM in [13] and 3.4 nM in [17]. Moreover, the concentration for a half-maximal effect (EC50) in the data set with BaF3 [16] was 3340 nM; in the data set with BaF3 [15], 3750 nM.
For `COc1cc(N2CCC(N(C)C)CC2)ccc1Nc1ncc(C(=O)OC(C)C)c(-c2cn(C)c3ccccc23)n1`, the concentration for half-maximal inhibition (IC50) in [1] amounted to 0.4 nM; in [7] it was 19 nM; in data set [13] it was 0.42 nM. Also, the EC50 came out at 3670 nM in the data set with A-431 and 202 nM in the data set with BaF3 [15].
On to `COc1cc(N2CCC(N(C)C)CC2)ccc1Nc1ncc(C(=O)OC(C)C)c(-c2cn(C(C)=O)c3ccccc23)n1`, for which the IC50 in data set [1] is 0.86 nM; in data set [7], 78 nM; in data set [13], 3 nM. The EC50 with A-431 was determined as 3920 nM; in the data set with BaF3 [15], 220 nM.
As to `COc1cc(N2CCN(C)CC2)ccc1Nc1ncc(C(=O)Oc2ccc(F)cc2)c(-c2cn(C)c3ccccc23)n1`, the EC50 turned out to be 1410 nM in the data set on A-431 and 227 nM in the data set on BaF3 [15].
With `COc1cc(N2CCN(C)CC2)ccc1Nc1ncc(C(=O)Oc2ccccc2)c(-c2cn(C)c3ccccc23)n1`, the IC50 turned out to be 0.053 nM in data set [1], 8.8 nM in [7] and 0.064 nM in data set [13]. Besides, the EC50 turned out to be 2610 nM with A-431 and 94 nM in the data set with BaF3 [15].
Turning to `C=CC(=O)Nc1cc(Nc2ncc(C(=O)OC(C)C)c(-c3cn(C)c4ccccc34)n2)c(OC)cc1N(C)CCN(C)C` [MOBOCERTINIB], the half-inhibitory concentration (IC50) was found to be 0.025 nM in data set [1], 364 nM in data set [7], 25 nM in data set [13] and 0.01 nM in data set [17]. For the same compound, in [3], the microsomal CLint at 1 µM amounted to 149 µL/min/mg. Moreover, the EC50 with BaF3 [16] is 1.1 nM; in the data set on A-431, 1680 nM; in the data set on BaF3 [15] it was 2710 nM.
`COc1cc(N2CCN(C)CC2)ccc1Nc1nccc(-c2cn(C)c3ccccc23)n1`: the results for the IC50 in data set [1], in [13] and in data set [17] were 34 nM, 125 nM and 5.4 nM, respectively. Moreover, the results for the EC50 in the data set on BaF3 [16] and in the data set with BaF3 [15] were 3630 nM and 2060 nM, respectively.
In the case of `COc1cc(N2CCN(C)CC2)ccc1Nc1ncc(C(=O)OC(C)C)c(-c2cn(C)c3ccccc23)n1`, the values for the EC50 with BaF3 [16], in the data set on A-431 and in the data set on BaF3 [15] were 605 nM, 7960 nM and 615 nM, respectively.
